Blank lines part the entries; values can stand above or below the compound they belong to. Calls of active or inactive are those of the source. No cut-off for these calls is given here.
What was measured:
[1] = Half life in mouse serum; type: ADME, cell-free
[2] = Drug localization in mitochondria of human U87 cells at 20 uM incubated for 45 mins by Mitotracker staining-based confocal fluorescence microscopy; type: ADME; settings: u-87mg atcc, 0.75 h
Outline: (§1)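 U87 cells seeded at 10 000/well in imaging chambers and left overnight. Exposed to 20 μM compound in FluoroBrite DMEM for 45 min at 37 °C, then washed with HBSS. Stained 15 min with LysoTracker (1:10 000) or MitoTracker (1:15 000), plus NucBlue nuclear stain. Imaged live by confocal microscopy at 60×, dye excited at 633 nm. Colocalization scored by Pearson's correlation coefficient.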

[3] = Drug localization in lysosome of human U87 cells at 20 uM incubated for 45 mins by Lysotracker staining-based confocal fluorescence microscopy; type: ADME; settings: u-87mg atcc, 0.75 h; outline: as §1
U-87 MG [4] = test: Cytotoxicity against human U87 cells assessed as reduction in cell viability incubated for 72 hrs by AlamarBlue assay; type: functional, cell-based, U-87MG ATCC
HEK293 = test: Cytotoxicity against human HEK293 cells assessed as reduction in cell viability at 0.0001 to 10 uM incubated for 72 hrs by AlamarBlue assay; type: cell-based; settings: hek293, 72 h
Outline: (§2)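 LN18 and LN229 cells in DMEM with 5% FBS; HEK293 in DMEM/F12 with 10% FBS. Seeded at 2500/well and left overnight. Compounds added in PFHM II to final 0.0001–10 μM for 72 h. Viability by AlamarBlue, fluorescence Ex/Em 560/590 nm.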

[5] = Drug uptake in tumor of Fox1nu mouse xenografted with luciferase and RFP reporter expressing human U87 cells at 10 mg/kg, iv measured after 2 days post drug administration by fluorescence imaging analysis; type: ADME, organism-based, Neoplasm, U-87MG ATCC; settings: in vivo, 48 h
Outline: (§3)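 Xenograft mice carried subcutaneous U87-RFP-LUC flank tumors. Each received 10 mg/kg by retro-orbital i.v. injection in vehicle (2% DMSO, 9% ethanol, 9% BSA in PBS). Whole-body NIR fluorescence (ex 745/em 840 nm, radiant efficiency) imaged on IVIS under isoflurane at set times after injection. For organ signal, tumor and organs were dissected and imaged ex vivo.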

[6] = Time taken for drug metabolism in mouse serum at 50 uM by HPLC analysis; type: ADME, cell-free
Outline: (§4)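 Compound at 50 μM in commercial mouse serum at 37 °C. Followed by C4 HPLC with 780 nm absorbance; the metabolite was identified by MS and by coelution with a synthesized standard. Variant conditions: protease/phosphatase inhibitor cocktail premixed at 10% in serum, or incubation at low temperature.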

[7] = (§5) Drug metabolism in mouse serum assessed as 2-((E)-2-((E)-2-((2-Carboxyethyl)thio)-3-(2-((E)-1-(5-carboxypentyl)-3,3-dimethylindolin-2-ylidene)ethylidene)cyclohex-1-en-1-yl)vinyl)-1-(5-carboxypentyl)-3,3-dimethyl-3H-indol-1-ium chloride formation at 50 uM by HPLC analysis; type: ADME, cell-free; outline: as §4
[8] = Drug uptake in liver of Fox1nu mouse xenografted with luciferase and RFP reporter expressing human U87 cells at 10 mg/kg, iv measured after 2 hrs post drug administration by fluorescence imaging analysis; type: ADME, organism-based, U-87MG ATCC; settings: in vivo; outline: as §3
[9] = Toxicity in […] mouse xenografted with luciferase and RFP reporter expressing human U87 cells assessed as effect on body weight at 10 mg/kg, iv administered at day 4 and day 8 post inoculation and six injections weekly measured after 5 weeks; type: organism-based; settings: in vivo, 840 h
[10] = Drug uptake in Fox1nu mouse xenografted with luciferase and RFP reporter expressing human U87 cells assessed as increase in fluorescence signal in liver at 10 mg/kg, iv measured after 30 mins post drug administration by fluorescence imaging analysis; type: ADME, organism-based; settings: in vivo, 0.5 h; outline: as §3
[11] = Drug uptake in large intestine of Fox1nu mouse xenografted with luciferase and RFP reporter expressing human U87 cells at 10 mg/kg, iv measured after 2 hrs post drug administration by fluorescence imaging analysis; type: ADME, organism-based, U-87MG ATCC; settings: in vivo; outline: as §3
[12] = Half life of compound in human U87 tumor homogenate at 50 uM measured upto 72 hrs by HPLC analysis; type: ADME, U-87MG ATCC
Outline: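 Tumor homogenate prepared from U87 xenograft tissue in RIPA buffer (on ice), clarified by centrifugation and 0.2 μm filtration. Compound at 50 μM incubated at 37 °C for up to 72 h. Samples run on analytical C4 HPLC (5–90% MeCN gradient, 0.1% TFA) with 780 nm absorbance. Peak area normalized over time.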

[13] = Drug uptake in Fox1nu mouse xenografted with luciferase and RFP reporter expressing human U87 cells assessed as decrease in drug residual at 10 mg/kg, iv measured […] post drug administration by fluorescence imaging analysis relative to control; type: ADME, organism-based; settings: in vivo, 48 h, in the assay text read “48 hrs” for “24 hrs”; outline: as §3
[14] = Drug uptake in liver of Fox1nu mouse xenografted with luciferase and RFP reporter expressing human U87 cells at 10 mg/kg, iv measured after 2 days post drug administration by fluorescence imaging analysis; type: ADME, organism-based, U-87MG ATCC; settings: in vivo, 48 h; outline: as §3
LN-229 = test: Cytotoxicity against human LN229 cells assessed as reduction in cell viability at 0.0001 to 10 uM incubated for 72 hrs by AlamarBlue assay; type: functional, cell-based; outline: as §2
LN-18 = test: Cytotoxicity against human LN18 cells assessed as reduction in cell viability at 0.0001 to 10 uM incubated for 72 hrs by AlamarBlue assay; type: functional, cell-based; outline: as §2
[15] = Drug uptake in small intestine of Fox1nu mouse xenografted with luciferase and RFP reporter expressing human U87 cells assessed as decrease in drug residual at 10 mg/kg, iv measured after 2 hrs post drug administration by fluorescence imaging analysis; type: ADME, organism-based, U-87MG ATCC; settings: in vivo; outline: as §3
[16] = Drug uptake in kidney of Fox1nu mouse xenografted with luciferase and RFP reporter expressing human U87 cells at 10 mg/kg, iv measured after 2 hrs post drug administration by fluorescence imaging analysis; type: ADME, organism-based, U-87MG ATCC; settings: in vivo; outline: as §3
[17] = Drug uptake in Fox1nu mouse xenografted with luciferase and RFP reporter expressing human U87 cells assessed as decrease in drug residual at 10 mg/kg, iv measured at 144 hrs post drug administration by fluorescence imaging analysis relative to control; type: ADME, organism-based; settings: in vivo; outline: as §3
[18] = Drug uptake in kidney of Fox1nu mouse xenografted with luciferase and RFP reporter expressing human U87 cells at 10 mg/kg, iv measured after 2 days post drug administration by fluorescence imaging analysis; type: ADME, organism-based, U-87MG ATCC; settings: in vivo, 48 h; outline: as §3
[19] = Drug uptake in Fox1nu mouse xenografted with luciferase and RFP reporter expressing human U87 cells assessed as increase in fluorescence signal in tumor at 10 mg/kg, iv measured after 30 mins post drug administration by fluorescence imaging analysis; type: ADME, organism-based; settings: in vivo, 0.5 h; outline: as §3
[20] = Half life in mouse serum at 50 uM incubated for 360 mins by HPLC analysis; type: ADME, cell-free; outline: as §4
U-87 MG [21] = test: Antitumor activity against luciferase and RFP reporter expressing human U87 cells xenografted in Fox1nu mouse assessed as decrease in tumor burden at 10 mg/kg, iv administered at day 4 and day 8 post inoculation and six injections weekly measured after 5 weeks by bioluminescence imaging analysis; type: functional, organism-based; settings: U-87MG ATCC
[22] = Drug uptake in tumor of Fox1nu mouse xenografted with luciferase and RFP reporter expressing human U87 cells at 10 mg/kg, iv measured after 2 hrs post drug administration by fluorescence imaging analysis; type: ADME, organism-based, Neoplasm, U-87MG ATCC; settings: in vivo; outline: as §3
[23] = as §5, with “uM in presence of protease and phosphatase” for “uM”; type: ADME, cell-free; outline: as §4
[24] = Drug uptake in Fox1nu mouse xenografted with luciferase and RFP reporter expressing human U87 cells assessed as increase in fluorescence signal in at retro-orbital vein at 10 mg/kg, iv measured after 30 mins post drug administration by fluorescence imaging analysis; type: ADME, organism-based; settings: in vivo, 0.5 h; outline: as §3
[25] = Drug metabolism in mouse serum assessed as 2-((E)-2-((E)-2-((2-Carboxyethyl)thio)-3-(2-((E)-1-(5-carboxypentyl)-3,3-dimethylindolin-2-ylidene)ethylidene)cyclohex-1-en-1-yl)vinyl)-1-(5-carboxypentyl)-3,3-dimethyl-3H-indol-1-ium chloride formation at low temperature at 50 uM by HPLC analysis; type: ADME, cell-free; outline: as §4
[26] = Drug uptake in lung of Fox1nu mouse xenografted with luciferase and RFP reporter expressing human U87 cells at 10 mg/kg, iv measured after 2 hrs post drug administration by fluorescence imaging analysis; type: ADME, organism-based, U-87MG ATCC; settings: in vivo; outline: as §3

- half-life [1]: 0.6 h
- Drug uptake [2]: Active
- Drug uptake [3]: Active
Compound: CC1(C)C(/C=C/C2=C(Cl)C(=C/C=C3/N(CCCCCC(=O)O)c4ccccc4C3(C)C)/CCC2)=[N+](CCCCCC(=O)O)c2ccccc21.[Cl-]

Compound: CCCN1/C(=C/C=C2\CCCC(/C=C/C3=[N+](CCC)c4ccccc4C3(C)C)=C2SCCC(=O)Nc2ccn([C@H]3C[C@H](O)[C@@H](CO)O3)c(=O)n2)C(C)(C)c2ccccc21
- IC50 (U-87 MG [4]): 3400 nM

- Drug uptake [2]: Active
- Drug uptake [3]: Active
Compound: CC1(C)C(/C=C/C2=C(Cl)C(=C/C=C3/N(CCCCS(=O)(=O)O)c4ccccc4C3(C)C)/CCC2)=[N+](CCCCS(=O)(=O)O)c2ccccc21.[Cl-]

- Drug uptake [2]: Active
- Drug uptake [3]: Active
Compound: CCCN1/C(=C/C=C2\CCCC(/C=C/C3=[N+](CCC)c4ccccc4C3(C)C)=C2Cl)C(C)(C)c2ccccc21.[Cl-]
- IC50 (U-87 MG [4]): 7100 nM

- Drug uptake [2]: Active
- Drug uptake [3]: Active
Compound: CCCN1/C(=C/C=C2\CCCC(/C=C/C3=[N+](CCC)c4ccccc4C3(C)C)=C2SCCC(=O)Nc2ccn([C@@H]3O[C@H](CO)[C@@H](O)C3(F)F)c(=O)n2)C(C)(C)c2ccccc21.[Cl-]

- Drug uptake [2]: Active
- Drug uptake [3]: Active
Compound: CC1(C)C(/C=C/C2=C(SCCC(=O)Nc3ccn([C@@H]4O[C@H](CO)[C@@H](O)C4(F)F)c(=O)n3)C(=C/C=C3/N(CCCCS(=O)(=O)O)c4ccccc4C3(C)C)/CCC2)=[N+](CCCCS(=O)(=O)O)c2ccccc21.[Cl-]
- IC50 (U-87 MG [4]): 20.7 nM

- Drug uptake [5]: Active
- Time [6]: 3 h
- Drug metabolism [7]: Metabolite_Detected
- Drug uptake [8]: Active
- Drug uptake [10]: Active
- Drug uptake [11]: Active
- half-life at 50 µM [12]: 60 h
- fold change (FC) [13]: 10
- Drug uptake [14]: Active
- Drug uptake [2]: Active
- Drug uptake [15]: Active
- Drug uptake [16]: Active
- fold change (FC) [17]: 100
- Drug uptake [18]: Active
- Drug uptake [19]: Active
- half-life at 50 µM [20]: 1 h
- Drug uptake [22]: Active
- Drug metabolism [23]: Metabolite_Notdetected
- Drug uptake [3]: Active
- Drug uptake [24]: Active
- Drug metabolism [25]: Metabolite_Notdetected
- Drug uptake [26]: Active
Compound: CC1(C)C(/C=C/C2=C(SCCC(=O)Nc3ccn([C@@H]4O[C@H](CO)[C@@H](O)C4(F)F)c(=O)n3)C(=C/C=C3/N(CCCCCC(=O)O)c4ccccc4C3(C)C)/CCC2)=[N+](CCCCCC(=O)O)c2ccccc21.[Cl-]
- Activity (HEK293): Toxic
- Activity [9]: Non-Toxic
- IC50 (U-87 MG [4]): 20.9 nM
- Activity (LN-229): Active
- Activity (LN-18): Active
- Activity (U-87 MG [21]): Active
